Measurements taken from ChEMBL document CHEMBL5523690, “Synergistic effect of tryptamine-urea derivatives to overcome the chromosomally-mediated colistin resistance in Klebsiella pneumoniae” (Bioorg Med Chem, 2024).

Assays:
[1] = test system: Escherichia coli; test: Antibacterial activity against Escherichia coli ATCC25922 assessed as inhibition of visible bacterial growth measured after 20 hrs under aerobic condition by two fold serial dilution assay; format: functional
Procedure, shortened: (§1)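 Broth microdilution following EUCAST. Compound was tested at final well concentrations of 0.25–128 µg/mL against 5.10^5 CFU/mL inoculum, incubated 20 h at 37 °C aerobically. MIC was taken as the lowest concentration with no visible growth. There were three independent experiments per strain.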

[2] = test system: Klebsiella pneumoniae; test: Antibacterial activity against Klebsiella pneumoniae ATCC700603 assessed as inhibition of visible bacterial growth measured after 20 hrs under aerobic condition by two fold serial dilution assay; format: functional; procedure, shortened: as §1
[3] = test system: Pseudomonas aeruginosa; test: Antibacterial activity against Pseudomonas aeruginosa ATCC27853 assessed as inhibition of visible bacterial growth measured after 20 hrs under aerobic condition by two fold serial dilution assay; format: functional; procedure, shortened: as §1
[4] = test system: Escherichia coli; test: Antibacterial activity against colistin resistant Escherichia coli NTCC 13846 harboring mcr-1 gene assessed as inhibition of visible bacterial growth measured after 20 hrs under aerobic condition by two fold serial dilution assay; format: functional
[5] = test system: Escherichia coli; test: Antibacterial activity against colistin resistant Escherichia coli A50 harboring mcr-1 gene assessed as inhibition of visible bacterial growth measured after 20 hrs under aerobic condition by two fold serial dilution assay; format: functional
[6] = test system: Klebsiella pneumoniae; test: Antibacterial activity against chromosomally-mediated resistant Klebsiella pneumoniae BA03057 assessed as inhibition of visible bacterial growth measured after 20 hrs under aerobic condition by two fold serial dilution assay; format: functional
[7] = test system: Pseudomonas aeruginosa; test: Antibacterial activity against chromosomally-mediated colistin resistant Pseudomonas aeruginosa 15080 assessed as inhibition of visible bacterial growth measured after 20 hrs under aerobic condition by two fold serial dilution assay; format: functional
[8] = test system: Pseudomonas aeruginosa; test: Antibacterial activity against chromosomally-mediated colistin resistant Pseudomonas aeruginosa 10039 assessed as inhibition of visible bacterial growth measured after 20 hrs under aerobic condition by two fold serial dilution assay; format: functional
[9] = test system: Pseudomonas aeruginosa; test: Antibacterial activity against chromosomally-mediated colistin resistant Pseudomonas aeruginosa 1002 assessed as inhibition of visible bacterial growth measured after 20 hrs under aerobic condition by two fold serial dilution assay; format: functional
[10] = test system: Erythrocyte; test: Hemolytic activity in sheep RBC assessed as RBC deformation at 25 uM measured after 1 hr in presence of colistin by fluorescence microscopic analysis; format: toxicity, cell-based, Ovis aries
Procedure, shortened: (§2)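 PBS-washed sheep erythrocytes were exposed to compound in PBS at 25–800 µM, or 25 µM plus colistin 1 µg/mL. Each reaction held 5% (v/v) RBCs and 5% (v/v) DMSO, incubated 1 h at 37 °C with 100 rpm agitation, then centrifuged at 1000 g, 4 °C. Cell shape was examined by optical microscopy. Triplicates.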

[11] = Hemolytic activity in sheep RBC assessed as survival rate at 25 uM measured after 1 hr in presence of colistin by fluorescence microscopic analysis relative to control; format: toxicity, cell-based, Ovis aries, Erythrocyte; conditions: sheep red blood cells (erythrocytes), read-out: Survival
Procedure, shortened: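 Washed sheep erythrocytes in PBS, 5% (v/v) final with 5% (v/v) DMSO, given 25 µM agent plus colistin 1 µg/mL; 1 h at 37 °C, shaking 100 rpm; Triton X-100 0.5% positive and PBS negative controls; cells spun off at 1000 g, 4 °C; absorbance (750–600 nm) read as % RBC survival; triplicate; shape checked by optical microscopy.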

[12] = test system: Klebsiella pneumoniae; test: Synergistic antibacterial activity against Klebsiella pneumoniae BA03057 assessed as fractional inhibitory concentration index incubated for 24 hrs under aerobic condition in presence of colistin by checkerboard assay; format: functional
Procedure, shortened: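 Checkerboard against KP BA03057 at 5.10^5 CFU/mL. Colistin was two-fold diluted 0–64 µg/mL across compound two-fold diluted 0–100 µM. Plates were incubated 24 h at 37 °C aerobically and absorbance read at 600 nm. FICI = MIC(compound, combined)/MIC(compound alone) + MIC(colistin, combined)/MIC(colistin alone), with synergy at FICI < 0.5. Plates were run in duplicate.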

[13] = test system: Escherichia coli; test: Colistin adjuvant activity against colistin-resistant Escherichia coli A50 assessed as antibacterial effect by measuring colistin MIC incubated for 24 hrs under aerobic condition by two fold serial dilution method; format: functional
[14] = test system: Klebsiella pneumoniae; test: Colistin adjuvant activity against colistin-resistant Klebsiella pneumoniae BA03057 assessed as antibacterial effect by measuring colistin MIC incubated for 24 hrs under aerobic condition by two fold serial dilution method; format: functional
[15] = test system: Escherichia coli; test: Colistin adjuvant activity against colistin-resistant Escherichia coli A50 assessed as colistin MIC by measuring potentiation fold incubated for 24 hrs under aerobic condition by two fold serial dilution method relative to colistin alone; format: functional
[16] = test system: Erythrocyte; test: Hemolytic activity in sheep RBC assessed as hemolysis at 25 uM measured after 1 hr by fluorescence microscopic analysis; format: toxicity, cell-based, Ovis aries
Procedure, shortened: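 Sheep erythrocytes, PBS-washed, were treated at 5% (v/v) with compound (25–800 µM) in 5% (v/v) DMSO for 1 h at 37 °C, shaking at 100 rpm. Controls were 0.5% Triton X-100 (positive) and PBS (negative). After centrifugation at 1000 g, 4 °C, hemolysis was assessed visually and by absorbance (750–600 nm) as percent RBC survival. Triplicate.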

[17] = test system: Erythrocyte; test: Hemolytic activity in sheep RBC assessed as hemolysis at 1600 uM measured after 1 hr by fluorescence microscopic analysis; format: toxicity, cell-based, Ovis aries
[18] = test system: Erythrocyte; test: Hemolytic activity in sheep RBC assessed as RBC deformation at 800 uM measured after 1 hr by fluorescence microscopic analysis; format: toxicity, cell-based, Ovis aries; procedure, shortened: as §2

O=C(NCCc1c[nH]c2ccccc12)Nc1cccc(F)c1
MIC [1]: > 128 µg/mL
MIC [2]: > 128 µg/mL
MIC [3]: > 128 µg/mL
MIC [4]: > 128 µg/mL
MIC [5]: > 128 µg/mL
MIC [6]: > 128 µg/mL
MIC [7]: > 128 µg/mL
MIC [8]: > 128 µg/mL
MIC [9]: > 128 µg/mL
Activity [10]: Non-Toxic
viability at 1 h, 25 µM [11]: 96%
fractional inhibitory concentration index (FICI) [12]: 0.073
MIC [13]: 4 µg/mL
MIC [14]: 1 µg/mL
fold change (FC) [15]: 0.5
Activity [16]: Non-Toxic
Activity [17]: Non-Toxic
Activity [18]: Non-Toxic
